Data taken from paper PMC6366617 (Science (New York, N.Y.), 2019).

B1: sushi 1 domain of GABABR1a (Fc-tag enzymatically removed) (domain or fragment)
chain: TSEGCQIIHPPWEGGIRYRGLTRDQVKAINFLPVDYEIEYVCRGEREVVGPKVRKCLANGSWTDMDTPSRCVR

Columns and labels:
GABABR1a sushi 1 = assay: Biolayer interferometry, sAPPα binding to immobilized sushi peptides; conditions: sAPPα Fc-tag enzymatically removed; immobilized Fc-tagged sushi peptides
[1] = molecular target: sushi 1 domain of GABABR1a (Homo sapiens, UniProt Q9UBS5); assay: Isothermal titration calorimetry; type: binding; conditions: ITC
How it was run: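 Isothermal titration calorimetry was run between purified test protein and purified GABABR1a sushi 1 domain. Fc tags were enzymatically removed from both. The dissociation constant (KD) was derived from the titration.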

[2] = tested on: cultured mouse hippocampal neurons (mEPSCs); assay: mEPSC recording in cultured hippocampal neurons; type: cell-based; conditions: for reduction of mEPSC frequency: P < 0.001, 12-17 DIV; for effect on mEPSC frequency: acute application, Fc-tag enzymatically removed (ExD-AcD, sAPPαΔExD; n=17-20, N=3)
[3] = tested on: cultured mouse hippocampal neurons (mIPSCs); assay: mIPSC recording in cultured hippocampal neurons; type: cell-based; conditions: for reduction of mIPSC frequency: acute, P < 0.001
How it was run: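 Mouse hippocampal neurons in culture (12–17 DIV) were recorded for miniature currents, and mIPSCs were separated from mEPSCs by their decay kinetics. Frequency was compared between baseline and acute application of 250 nM test protein, or of 30 μM baclofen as GABABR agonist reference. n is cells.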

[4] = tested on: neurons lacking APP; App/Aplp1 dKO cultures (mEPSCs); assay: mEPSC recording in neurons lacking APP / App/Aplp1 dKO cultures; type: cell-based, mouse
[5] = tested on: neurons lacking APP; App/Aplp1 dKO cultures (mIPSCs); assay: mIPSC recording in neurons lacking APP / App/Aplp1 dKO cultures; type: cell-based, mouse
[6] = tested on: cultured hippocampal mouse neurons (presynaptic strength); assay: FM1-43 presynaptic vesicle recycling in cultured hippocampal neurons; type: cell-based
How it was run: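 Cultured mouse hippocampal neurons were loaded and unloaded with FM1–43 by a combined stimulation paradigm, before and after test protein (Fc tag enzymatically removed; dose series, 1 μM top). Presynaptic strength S = ΔF at individual boutons × density of FM+ boutons per image area. Antagonist arms were run with or without GABABR antagonist, normalized to control. N is independent experiments. Means ± SEM, one-way ANOVA with Tukey post hoc.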

[7] = tested on: Schaffer collateral synapses, acute hippocampal slices; parameters: species or system mouse; conditions: for paired-pulse ratio (PPR): 1 μM protein, first 2 stimuli at 20, 50 and 100 Hz
How it was run: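 Acute mouse hippocampal slices were pre-incubated 90 min with or without 1 μM test protein (Fc tag removed), with or without 10 μM CGP54626. fEPSPs were recorded in CA1 stratum radiatum on Schaffer collateral stimulation. Input/output: 0.1 Hz, 30–150 μA. Bursts at 20, 50 and 100 Hz were normalized to the first response peak. PPR used the first two pulses. n is slices. Means ± SEM.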

[8] = tested on: synaptic transmission and plasticity; conditions: ref [16]–[19]; cited from earlier work
App KO mice = conditions: cited from earlier work
GABABR1b = assay: Cell-surface binding assay, GABABR1b-expressing HEK293T cells; conditions: immunostaining, confocal, pDisplay vector, n=24
How it was run: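 Fc-tagged test protein, affinity-purified from transfected HEK293T supernatants, was applied to HEK293T cells displaying the receptor ectodomain at the surface (pDisplay). Fc alone served as control. Bound protein was detected by immunostaining, imaged by confocal microscopy and quantified per cell. n is total cells from 3–4 independent experiments. Means ± SEM, two-way ANOVA with Bonferroni post hoc.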

GABABR2 = assay: Cell-surface binding assay, GABABR2-expressing HEK293T cells; conditions: immunostaining, confocal, pDisplay vector, n=24
[9] = molecular target: sAPPα (Fc-tag enzymatically removed) (UniProt P05067-4 18-612); assay: ITC
[10] = tested on: sAPPα-Fc binding to GABABR1a-expressing HEK293T cells; assay: Competition of sAPPα-Fc binding to GABABR1a-expressing HEK293T cells; conditions: increasing concentrations of untagged sushi 1 peptide, excess; n=24-31
[11] = molecular target: B1; assay: ITC
[12] = 1 μM sAPPα, 90 min pre-incubation, 0.1 Hz, 30-150 μA
[13] = 30 μM baclofen, App/Aplp1 dKO vs WT cultures

Molecule: sAPPα: soluble APP ectodomain released by α-secretase; purified recombinant protein
- binding of sAPPα to sushi 1 (biolayer interferometry) (GABABR1a sushi 1): sushi 1 peptide was sufficient for binding sAPPα
- Kd ([1]; read-out: dissociation constant (KD) for sAPPα-sushi 1, purified proteins, Fc-tag enzymatically removed from both): 431 nM
- effect on mEPSC frequency at 25 nM ([2]; 25nM sAPPα): already apparent at 25nM
- effect on mEPSC amplitude ([2]; 250 nM sAPPα (Fc-tag removed), acute): without affecting mEPSC amplitude
- reduction of mEPSC frequency ([2]; 250 nM sAPPα (Fc-tag removed), acute, n=13 cells): 39 ± 5%
- reduction of mIPSC frequency ([3]; 250 nM sAPPα, n=13 cells): 44 ± 5%
- reduction in mIPSC amplitude ([3]; sAPPα, acute (250 nM)): 14%
- effect on mEPSC frequency in neurons lacking APP ([4]; sAPPα, neurons lacking APP): still reduced mEPSC and mIPSC frequency
- effect on mIPSC frequency in neurons lacking APP ([5]; sAPPα, neurons lacking APP): still reduced mEPSC and mIPSC frequency
- reduction of total presynaptic strength (S = ΔF × D) ([6]; 1 μM sAPPα, FM1-43 loading/unloading, n=8 experiments, P < 0.001): 57 ± 7%
- total presynaptic strength (S = ΔF × D), dose dependence ([6]; FM1-43 loading/unloading, sAPPα Fc-tag enzymatically removed, N=5-8): decreased the total presynaptic strength
- paired-pulse ratio (PPR) [7]: increased PPR for each frequency
- decrease of slope of the input/output (i/o) curve [7, 12]: 23%
- fEPSP amplitude [7, 12]: reduced fEPSP amplitude
- effect on LTP [8]: an enhancement of LTP
- effect on synaptic activity [8]: a reduction in synaptic activity
- rescue of spine density defects (App KO mice; ref [20]): sufficient to rescue synaptic defects in App KO mice, including defects in spine density
- rescue of LTP defects (App KO mice; ref [21], [22]): sufficient to rescue synaptic defects in App KO mice
- rescue of spatial learning defects (App KO mice; ref [21]): sufficient to rescue synaptic defects in App KO mice

Molecule: sAPPβ: soluble APP ectodomain released by β-secretase
- effect on mEPSC frequency [2]: similarly reduced mEPSC frequency

Molecule: sAPPαΔExD: sAPPα with deletion of the ExD
- effect on mEPSC frequency [2]: had no effect
- effect on mIPSC frequency ([3]; acute application): not sAPPαΔExD, reduced mIPSC frequency
- decrease of total presynaptic strength with ExD deletion ([6]; sAPPαΔExD 1 μM, FM1-43): not observed
- paired-pulse ratio (PPR) [7]: abolished the sAPPα-mediated effect
- effect on the i/o curve with ExD deletion ([7]; sAPPαΔExD 1 μM): abolished the sAPPα-mediated effect on the i/o curve

Molecule: residues 211–220: peptide of APP695 residues 211–220 (GGADTDYADG)
- binding affinity to sushi 1 (in words) ([1]; for ExD-AcD Fc-tag enzymatically removed): failed to bind sushi 1

Molecule: C[C@H](NC[C@H](O)CP(=O)(O)Cc1ccccc1)c1ccc(Cl)c(Cl)c1 [CGP55845, reference compound]
- effect of CGP55845 pretreatment on APP 17mer reduction of mEPSC frequency ([2]; CGP55845 5μM, 17mer 250 nM, n=16, N=3 (without CGP n=14, N=3)): blocks this effect
- effect of CGP55845 pretreatment on sAPPα effect on mIPSC frequency ([3]; CGP55845 5 μM, pretreatment): blocked by pretreatment

Molecule: C[C@H](NC[C@H](O)CP(=O)(O)CC1CCCCC1)c1ccc(Cl)c(Cl)c1 [CGP54626, reference compound]
- effect of CGP54626 on sAPPα-induced decrease of presynaptic strength ([6]; CGP54626 10μM, N=8): occluded
- effect of CGP54626 on sAPPα-mediated decrease in i/o slope ([7]; CGP54626 10 μM, preincubation of slices): abolished the sAPPα-mediated decrease in the slope of the i/o curve

Molecule: sAPPα-Fc: recombinant sAPPα with C-terminal Fc-tag from transfected HEK293T supernatants
- binding to GABABR1b-expressing cells (GABABR1b): not to GABABR1b-
- binding to GABABR2-expressing cells (GABABR2): not to GABABR1b-, or GABABR2-, expressing cells

Molecule: NCC(CC(=O)O)c1ccc(Cl)cc1 (stereo not drawn) [baclofen, reference compound]
- reduction of mEPSC frequency ([2]; 30 μM baclofen, acute, n=14 cells): 63 ± 5%
- reduction of mIPSC frequency ([3]; 30 μM baclofen, n=14 cells): 62 ± 5%
- effect on mEPSC frequency in App/Aplp1 dKO cultures [4, 13]: similarly reduced mEPSC and mIPSC frequency
- effect on mIPSC frequency in App/Aplp1 dKO cultures [5, 13]: similarly reduced mEPSC and mIPSC frequency

Molecule: B1
- Kd [9]: 431 nM

B2: sushi 1 peptide: sushi 1 domain of GABABR1a, recombinant (protein)
chain: TSEGCQIIHPPWEGGIRYRGLTRDQVKAINFLPVDYEIEYVCRGEREVVGPKVRKCLANGSWTDMDTPSRCVR
modifications: left off: Fc, end not stated, kept
- blocking of sAPPα-Fc binding to GABABR1a-expressing cells [10]: blocked binding of sAPPα-Fc to GABABR1a-expressing cells

Molecule: DDSDVWWGG (peptide, UniProt P05067-4 204-212, looked up) [APP 9mer peptide (APP695 residues 204-212)]
- Kd [11]: 2300 nM

Molecule: DDSDVWWGGADTDYADG (peptide, UniProt P05067-4 204-220, looked up) [APP 17mer peptide (APP695 204-220AA)]
- Kd [11]: 810 nM

B3: sAPLP1: soluble APP-like protein 1, lacks a conserved ExD (protein)
chain: SLAGGSPGAAEAPGSAQVAGLCGRLTLHRDLRTGRWEPDPQRSRRCLRDPQRVLEYCRQMYPELQIARVEQATQAIPMERWCGGSRSGSCAHPHHQVVPFRCLPGEFVSEALLVPEGCRFLHQERMDQCESSTRRHQEAQEACSSQGLILHGSGMLLPCGSDRFRGVEYVCCPPPGTPDPSGTAVGDPSTRSWPPGSRVEGAEDEEEEESFPQPVDDYFVEPPQAEEEEETVPPPSSHTLAVVGKVTPTPRPTDGVDIYFGMPGEISEHEGFLRAKMDLEERRMRQINEVMREWAMADNQSKNLPKADRQALNEHFQSILQTLEEQVSGERQRLVETHATRVIALINDQRRAALEGFLAALQADPPQAERVLLALRRYLRAEQKEQRHTLRHYQHVAAVDPEKAQQMRFQVHTHLQVIEERVNQSLGLLDQNPHLAQELRPQIQELLHSEHLGPSELEAPAPGGSSEDKGGLQPPDSKDDTPMTLPKGSTEQDAASPEKEKMNPLEQYERKVNASVPRGFPFHSSEIQRDELAPAGTGVSRE
modifications: left off: Fc, end not stated, kept
- effect on mEPSC frequency [2]: did not reduce mEPSC frequency
- reduction in mIPSC frequency by sAPLP1 ([3]; sAPLP1, acute, n=17 cells, P < 0.05): 17 ± 9%
